In ChEMBL document CHEMBL3763088, “Design, synthesis, and biological evaluation of water-soluble amino acid prodrug conjugates derived from combretastatin, dihydronaphthalene, and benzosuberene-based parent vascular disrupting agents” (Bioorg Med Chem, 2016):

Key:
Leucine aminopeptidase [1] = target: T1, Leucine aminopeptidase (Sus scrofa, UniProt Q29571); assay: Drug level assessed as porcine leucine aminopeptidase-mediated compound formation treated with (Z)-N,N''-(3-Methoxy-6-(3,4,5-trimethoxystyryl)-1,2-phenylene)bis(2-aminoacetamide) after 25 hrs using 3.7 units of enzyme by HPLC analysis; type: ADME; settings: pig
T1 sequence (Q29571 whole entry): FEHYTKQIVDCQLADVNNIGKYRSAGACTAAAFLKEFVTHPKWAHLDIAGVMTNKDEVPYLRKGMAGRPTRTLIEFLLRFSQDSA
Procedure, shortened: (§1)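 Porcine kidney microsomal LAP; units defined with 24 mM L-leucine p-nitroanilide in 50 mM sodium phosphate pH 7.2 at 37 °C. Enzyme preincubated in the same buffer at 37 °C, then substrate added. Aliquots were quenched with acetonitrile on ice, centrifuged and run on C18 HPLC (acetonitrile/water, 0.05% TFA, 1.0 mL/min, 22 °C, diode-array UV). Cleavage % from the parent/prodrug peak-area ratio; amounts from calibration curves.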

[2] = Cytotoxicity against human DU145 cells assessed as growth inhibition after 48 hrs by SRB assay; type: functional, DU-145
Procedure, shortened: (§2)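 Cells kept at 37 °C, 5% CO2, up to passage 15. Plated at 7500 cells/well in DMEM with 5% FBS and 1% gentamycin, grown 24 h, then given 10-fold serial dilutions for 48 h. Fixed with 10% TCA (final), SRB-stained, read at 540 nm, normalized at 630 nm. GI50 is the concentration halving net protein staining versus controls, taken from optical density data.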

Leucine aminopeptidase [3] = target: T1, Leucine aminopeptidase; assay: Drug level assessed as porcine leucine aminopeptidase-mediated compound formation treated with (Z)-N,N''-(3-Methoxy-6-(3,4,5-trimethoxystyryl)-1,2-phenylene)bis(2-aminoacetamide) after 25 hrs using 0.12 units of enzyme by HPLC analysis; type: ADME; settings: pig; procedure, shortened: as §1
NCI-H460 = assay: Cytotoxicity against human NCI-H460 cells assessed as growth inhibition after 48 hrs by SRB assay; type: functional; procedure, shortened: as §2
Leucine aminopeptidase [4] = target: T1, Leucine aminopeptidase; assay: Drug level assessed as porcine leucine aminopeptidase-mediated compound formation treated with (Z)-N,N''-(3-Methoxy-6-(3,4,5-trimethoxystyryl)-1,2-phenylene)bis(2-aminoacetamide) after 25 hrs using 1.5 units of enzyme by HPLC analysis; type: ADME; settings: pig; procedure, shortened: as §1
[5] = Cytotoxicity against human SKOV3 cells assessed as growth inhibition after 48 hrs by SRB assay; type: functional, SK-OV-3; settings: Homo sapiens, SK-OV-3, 48 h; procedure, shortened: as §2
Tubulin = Tubulin (Bos taurus, UniProt Q6B856+Q862L2+Q862F3); assay: Inhibition of bovine brain tubulin polymerization preincubated for 15 mins by spectrophotometric analysis
Procedure, shortened: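 Purified bovine brain tubulin, 1.0 mg/mL (10 μM), in 0.8 M monosodium glutamate pH 6.6 with 4% DMSO and varied compound. Temperature jumped from 0 to 30 °C; turbidity at 350 nm followed for 20 min.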

## COc1ccc(/C=C\c2cc(OC)c(OC)c(OC)c2)c(N)c1N
Leucine aminopeptidase [1]
  Drug metabolism: metabolite_detected
[2]
  GI50: 39.1 nM
Leucine aminopeptidase [3]
  Drug metabolism: metabolite_detected
NCI-H460
  GI50: 35.9 nM
Leucine aminopeptidase [4]
  Drug metabolism: metabolite_detected
[5]
  GI50: 23.5 nM
Tubulin
  IC50: 1500 nM
